Assay results from different studies.
Compare with care: the assays were run in different laboratories.
Target: AP2-associated protein kinase 1 (AAK1, Homo sapiens, UniProt Q2M2I8)
Observed: binding

| SMILES | assay | setting | remaining binding |
| --- | --- | --- | --- |
| CN(c1nccc(-c2cnn3ncccc23)n1)C1CC1 |  | 1 µM | 100% |
| O=C(Nc1c[nH]nc1C(=O)NC1CCNCC1)c1cc(F)cc(F)c1 | competition with immobilised ligand | 1 µM | 100% |
| Cc1nccc(COC(=O)N2C[C@@H]3[C@@H](CNC(=O)c4ccc5[nH]nnc5c4)[C@@H]3C2)n1 |  | 1 µM | 100% |
| C[C@@H]1CCN(c2nccc(-c3cnn4ncccc34)n2)C1 |  | 1 µM | 71% |
| C[C@@H](c1ccc(-n2cnc3c(N)ncnc32)cc1)N1CCc2nn(C)c(Cc3ccccc3)c2C1=O | competition with immobilised ligand | 0.1 µM | 98% |
| CN(c1ccnc(CNc2nc(Nc3ccc4c(c3)CC(=O)N4)ncc2C(F)(F)F)n1)S(C)(=O)=O |  | 1 µM | 27% |
| O=C(c1ccc(Nc2ncc(Cl)c(-c3ccc(Cl)s3)n2)cc1)N1CCC(N2CCCC2)CC1 | competition with immobilised ligand | 1 µM | 41% |
| CN(C(=O)c1ccccc1)c1cc(N(C)c2ccc3c(c2)CCc2ccc(C(=O)NCCN4CCOCC4)cc2C3=O)ccc1F |  | 1 µM | 100% |
| N[C@H]1CCN(c2nccc(-c3cnn4ncccc34)n2)C1 |  | 1 µM | 91% |
| O=C(NCc1ncc(C(F)(F)F)cc1Cl)c1ccc2c(c1)C1(CCS(=O)(=O)CC1)[C@@H](C1CC1)N2S(=O)(=O)c1ccc(F)cc1 |  | 1 µM | 100% |
| CN(C)c1ncc(F)c(-c2cnn3ncccc23)n1 |  | 1 µM | 89% |
| O=C(NCCCN1CCOCC1)c1ccc(Nc2nccc(-c3cc4ccccc4s3)n2)cc1 | competition with immobilised ligand | 1 µM | 27% |
| C=CC(=O)N1CCC(C(=O)NCC(=O)N2CCN(c3nc(-c4cnc(N)nc4C(F)F)nc(N4CCOCC4)n3)CC2)CC1 | competition with immobilised ligand | 1 µM | 100% |
| CNC(=O)[C@@H]1CC[C@@H](n2c(-c3ccc4cnccc4c3)nc3ccc(C(=O)NCc4cccc(C(N)=O)c4)cc32)C1 | competition with immobilised ligand | 1 µM | 93% |
| O=C(NCCCN1CCOCC1)c1ccc(Nc2ncc(Cl)c(-c3ccc(Cl)s3)n2)cc1 | competition with immobilised ligand | 1 µM | 35% |
| Cc1cnn2ncc(-c3ccnc(N(C)C)n3)c2c1 |  | 1 µM | 91% |
| CCc1ccccc1C(=O)Nc1n[nH]c2c(C)c(F)c(C3C(C#N)=C(C)N(C)C(C)=C3C#N)cc12 |  | 1 µM | 81% |
| COc1ccnn2ncc(-c3ccnc(N(C)C)n3)c12 |  | 1 µM | 100% |
| O=c1nc(-c2ccccn2)sc2ccccc12 |  | 1 µM | 100% |
| COc1cnc(Nc2cccc(S(N)(=O)=O)c2)nc1N1CCN(c2ccccc2)CC1 | competition with immobilised ligand | 1 µM | 73% |
| CC1CCCN1c1nccc(-c2cnn3ncccc23)n1 (stereo not shown) |  | 1 µM | 100% |
| N#CC1(c2ccccn2)CCN(Cc2cc(C(=O)N3CCCC3)c(=O)n3ccccc23)CC1 |  | 1 µM | 100% |
